Source: PubChem BioAssay (The Scripps Research Institute Molecular Screening Center)
Sampled rows, rich in hits. Any-hit rate of the full collection: about 1.9%.
NPY-Y2 PAM-ag – potentiators or agonists of human neuropeptide Y receptor Y2. P49146. cells expressing NPY-Y2, potentiator/agonist read-out. activation, % at 3.6 µM. 220,000 tested, 0.45% active; in the data active = activation above about 27%;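 note: cells stimulated with NPY near EC25 plus isoproterenol at EC100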
Target sequence (P49146 whole entry, looked up): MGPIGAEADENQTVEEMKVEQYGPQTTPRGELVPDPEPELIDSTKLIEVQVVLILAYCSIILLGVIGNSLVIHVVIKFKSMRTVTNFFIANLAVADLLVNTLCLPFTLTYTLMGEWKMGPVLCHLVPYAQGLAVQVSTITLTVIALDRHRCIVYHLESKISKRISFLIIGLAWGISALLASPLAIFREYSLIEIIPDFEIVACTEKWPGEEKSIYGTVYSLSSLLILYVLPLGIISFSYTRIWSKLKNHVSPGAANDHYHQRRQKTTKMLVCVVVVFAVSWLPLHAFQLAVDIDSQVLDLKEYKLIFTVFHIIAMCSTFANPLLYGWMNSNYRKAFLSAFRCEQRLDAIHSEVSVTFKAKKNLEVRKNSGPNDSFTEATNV
NPY1 pot ag – potentiators or agonists of human neuropeptide Y receptor Y1; P25929; NPY-Y1 expressing cells, potentiator/agonist activation; 220,000 tested, 0.37% active; activation, % at 3.6 µM; in the data active = activation above about 33%, passing the limit was not always enough;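 note: cells stimulated with NPY at EC10 then isoproterenol at EC100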
NPY Y1 blocker – antagonists of human neuropeptide Y receptor Y1; P25929; HEK293-CNG Y1 cells, membrane potential fluorescence; NPY at EC95, then isoproterenol; inhibition, % at 3.6 µM; 200,000 tested, 1% active;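 active = inhibition above the campaign mean inhibition of all tested compounds plus 3 SD, cut at about 20% in these data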
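Benchmarks – high control isoproterenol alone, low control NPY with isoproterenol · Material – HEK293 Y1/CNG channel cell line · Times – dye 3 h, compound 60 min room temperature, stimulation 45 min · Probe or stimulus – NPY (25 nM), isoproterenol (1 µM), Ro 20-1724 (25 µM) · Evaluation – % inhibition of NPY effect · Signal – fluorescence, membrane potential probe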
NPY-Y2 antag – NPY-Y2 (human) receptor antagonism | 140,000 tested, 0.99% active | P49146 | AID 793 | NPY-Y2 expressing cells, antagonist mode | inhibition, % at 2.7 µM; in the data active = inhibition above about 17%
NPY1 antag ctr – antagonizes human NPY-Y1, counter-screen to NPY-Y2 antagonists | shares compounds with NPY-Y2 antag | cell-based NPY-Y1 antagonism counterscreen | inhibition, % at 3.6 µM | 710 tested, 19% active | AID 1256; in the data active = inhibition above about 20%;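 note: cells challenged with NPY then isoproterenol with cAMP sensed through a CNG channel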
NPY-Y2 ant conf – confirmation of human neuropeptide Y receptor Y2 antagonists. shares compounds with NPY-Y2 antag. 710 tested, 32% active. HEK293 NPY-Y2 CNG channel, membrane potential fluorescence. inhibition, % at 2.8 µM. AID 1257;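 active = mean inhibition of triplicate wells above the hit cutoff set in the primary screen, cut at about 17% in these data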
Large screens that a line does not name were inactive (follow-up assays come after a bar, where shown).

COC(=O)c1ccc(CN2CCN(CCc3ccccc3)C(CCO)C2)cc1 (stereo not given)	none (no result: NPY-Y2 antag)
O=C(NC1CCCCC1)C(c1cccnc1)N(CCc1ccccc1)C(=O)Cc1cccs1 (stereo not given)	NPY-Y2 antag 22 | NPY1 antag ctr inactive | NPY-Y2 ant conf inactive
C=CCc1ccccc1OCCCCN1CCCC1	none
COc1ccc(-n2cc(C(=O)O)c(=O)cc2C)cc1	none (no result: NPY-Y2 antag)
CCOc1ccc2ccccc2c1C(=O)N1CCN(c2ccccc2)CC1	NPY-Y2 antag 18 | NPY1 antag ctr inactive | NPY-Y2 ant conf inactive
COc1ccc(-c2nnc(SCc3nnc(-c4ccc(Cl)cc4)o3)n2-c2ccccc2)cc1	NPY-Y2 antag 23 | NPY1 antag ctr inactive | NPY-Y2 ant conf inactive
O=C(CN1c2ccccc2Sc2ccccc21)NNC(=O)Nc1ccc(Cl)c(Cl)c1	none (no result: NPY Y1 blocker, NPY-Y2 antag)
COc1ccc(Nc2nc(N3CCCC3)c3ccccc3n2)cc1	NPY-Y2 antag 32 | NPY1 antag ctr 24 | NPY-Y2 ant conf 34
CCOc1cccc(-c2nc(C(N)=O)c3[nH]c(=O)n(-c4cccc(Cl)c4)c3n2)c1O	none
CN(C)c1ccnc(NCc2ccccc2)c1C#N	none
Cc1cccc(Nc2nc(NCc3ccco3)c3ccccc3n2)c1	NPY-Y2 antag 27 | NPY1 antag ctr 22 | NPY-Y2 ant conf 20
Cc1cc(N)n(-c2ccc(S(=O)(=O)c3ccc(C(C)C)cc3)cc2)n1	none (no result: NPY-Y2 antag)
O=C(c1ccco1)N(CCC(c1ccccc1)c1ccco1)Cc1ccccc1 (stereo not given)	NPY-Y2 antag 18 | NPY1 antag ctr inactive | NPY-Y2 ant conf inactive
O=C(Nc1ccc(N2CCCCC2)cc1)c1ccc(F)cc1	none
O=C(Nc1cccn(Cc2c(Cl)cccc2Cl)c1=O)c1ccccc1Cl	NPY-Y2 antag 23 | NPY1 antag ctr inactive | NPY-Y2 ant conf inactive
COc1ccc(C2Nc3ccccc3C(=O)N2c2ccc(C)cc2)cc1Cn1cc([N+](=O)[O-])cn1 (stereo not given)	NPY-Y2 antag 19 | NPY1 antag ctr 27 | NPY-Y2 ant conf 63
CN(C)C(=S)SCCn1c(N)nc(N(C)C)nc1=O	none (no result: NPY Y1 blocker, NPY-Y2 antag)
COC(=O)C1=CN(Cc2ccc(OC)cc2)C=C(C(=O)OC)C1c1ccsc1	none (no result: NPY-Y2 antag)
CCNc1nc2ccccc2[nH]1	none
O=C(Nc1cccc(Cl)c1)OCc1cnc(Cl)s1	none
CNS(=O)(=O)c1ccc(NS(=O)(=O)c2ccccc2F)cc1	none (no result: NPY-Y2 antag)
Clc1ccc(-c2nnc(CSc3nnc(-c4cccs4)n3Cc3ccccc3)o2)cc1	NPY-Y2 antag 25 | NPY1 antag ctr 23 | NPY-Y2 ant conf inactive
C=CCN1CCN(C(CCC)c2nnnn2Cc2ccco2)CC1 (stereo not given)	none (no result: NPY-Y2 antag)
CC(COc1cccc2ccccc12)CN1CCN(C)CC1 (stereo not given)	NPY-Y2 antag 17 | NPY1 antag ctr inactive | NPY-Y2 ant conf inactive
COc1ccc(C(C)=O)cc1CSc1nc2ccccc2c(=O)n1-c1ccccc1C	NPY-Y2 antag 20 | NPY1 antag ctr inactive | NPY-Y2 ant conf inactive
CC(=O)Nc1ccc(S(=O)(=O)NCC(=O)OCC(=O)N2CCN(c3ccccc3)CC2)cc1	none
COc1ccc(CN(CCC(c2ccccc2)c2ccco2)C(=O)c2ccco2)cc1 (stereo not given)	none
O=C(C1CCCC1)N1CCN=C1SCc1cccc([N+](=O)[O-])c1	none (no result: NPY-Y2 antag)
CCC(C)NC(=O)CSc1nc2ccc(N3CCOCC3)cc2c(=O)n1CCc1ccccc1 (stereo not given)	none
CC1CCCC(NC(=O)COC(=O)CSc2ccc3ccccc3c2)C1C (stereo not given)	NPY-Y2 antag 19 | NPY1 antag ctr 28 | NPY-Y2 ant conf 22
CCOC(=O)c1c(N)sc2c(OCC)c(Br)ccc12	none
Cn1ncc(Cl)c1C(=O)N1CCN(C(=O)c2ccco2)CC1	none (no result: NPY-Y2 antag)
O=C(Nc1cccc(N=Cc2cc(Br)cc(Br)c2O)c1)c1ccco1	NPY-Y2 antag 17 | NPY1 antag ctr inactive | NPY-Y2 ant conf 25
COc1cccc(C(=O)Oc2cc3c4c(c2)C(C)=CC(C)(C)N4C(=O)C3=O)c1	NPY-Y2 antag 46 | NPY1 antag ctr 50 | NPY-Y2 ant conf 82
COC(=O)c1ccc(CSc2nc3ccccc3c(=O)n2-c2ccccc2)o1	NPY-Y2 antag 18 | NPY1 antag ctr inactive | NPY-Y2 ant conf 47
N#Cc1ccc(NC(=O)COC(=O)CSc2nnc(-c3ccc(Cl)cc3)o2)cc1	none
COc1ccc(C(=O)C(CN2CCOCC2)c2ccccc2)cc1F (stereo not given)	NPY-Y2 antag 17 | NPY1 antag ctr inactive | NPY-Y2 ant conf inactive
O=C(COC(=O)/C=C/c1ccc2c(c1)OCO2)Nc1ccccc1	none (no result: NPY-Y2 antag)
CC(C)(C)N(NC(=O)c1ccccc1)C(=O)c1ccc(C(=O)N(NC(=O)c2ccccc2)C(C)(C)C)cc1	none
CC(C)(SC(=S)N1CCCCCC1)C(=O)O	none (no result: NPY-Y2 antag)
CCCNC(=O)COC(=O)/C=C/c1ccc2c(c1)OCO2	NPY-Y2 antag 24 | NPY1 antag ctr inactive | NPY-Y2 ant conf inactive
OC(CSc1ccccc1Cl)CN1CCN(c2ccccc2F)CC1 (stereo not given)	none
COC(=O)c1ccc(CSc2nc3sc4c(c3c(=O)n2C)CCCC4)o1	NPY-Y2 antag 18 | NPY1 antag ctr inactive | NPY-Y2 ant conf 19
CC(=O)Nc1ccc(S(=O)(=O)NC2=C(N3CCN(Cc4ccccc4)CC3)C(=O)c3ccccc3C2=O)cc1	none
O=C1OCCC1Sc1nc2cc(Cl)ccc2s1 (stereo not given)	NPY-Y2 antag 23 | NPY1 antag ctr inactive | NPY-Y2 ant conf inactive
O=S(=O)(Nc1ccc(-c2nc3cccnc3s2)cc1)c1ccccc1F	none (no result: NPY Y1 blocker, NPY-Y2 antag)
Cc1cccc(-c2nnc(SCc3ccc(C#N)cc3)n2Cc2ccco2)c1	NPY-Y2 antag 20 | NPY1 antag ctr inactive | NPY-Y2 ant conf inactive
Cn1c(=O)n(C)c2cc(/C=N/N=C3/NC(=O)C(CC(=O)O)S3)ccc21 (stereo not given)	none (no result: NPY-Y2 antag)
COc1cc2c(cc1NC(=O)C(c1ccccc1)c1ccccc1)CCCC2	NPY-Y2 antag 20 | NPY1 antag ctr inactive | NPY-Y2 ant conf inactive
O=c1n(Cc2ccc(Cl)cc2)c2sc3c(c2c2ncnn12)CCCC3	NPY-Y2 antag 41 | NPY1 antag ctr 22 | NPY-Y2 ant conf 32
Cc1nc(N2CCC(C)CC2)c2oc3ccccc3c2n1	NPY-Y2 antag 19 | NPY1 antag ctr inactive | NPY-Y2 ant conf 36
Cc1ccnc(N2CCC(C(=O)Nc3ccc4c(c3)OCCO4)CC2)n1	none (no result: NPY-Y2 antag)
COc1ccc(-c2cc(-c3nnc(COC(=O)CC4CC5CCC4C5)o3)c3ccccc3n2)cc1OC (stereo not given)	none
O=C(Cc1ccccc1)Nn1cnc2ccccc21	NPY-Y2 antag 25 | NPY1 antag ctr inactive | NPY-Y2 ant conf inactive
CC[n+]1c(/C=C(\C)Nc2ccccc2)sc2ccccc21	NPY-Y2 antag 23 | NPY1 antag ctr inactive | NPY-Y2 ant conf inactive
Cn1c(SCC(=O)N2CCc3ccccc32)nnc1-c1ccc(S(=O)(=O)N2CCCC2)cc1	none
